Reference: ChEMBL document CHEMBL1629663, “Postantibiotic effects of telavancin against 16 gram-positive organisms” (Antimicrob Agents Chemother, 2009)
In brackets after ≈: the same amount, converted by molar mass.

Tests used:
Type in all cases: functional
Enterococcus faecium [1] = assay: Antimicrobial activity against Enterococcus faecium HMC 588 assessed as time required to induce sub-MIC effect at 0.2 times MIC exposed for 2 hrs by plate counting method
How it was run: (§1)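 Unexposed Mueller-Hinton broth cultures (about 5 × 10^6 CFU/ml, 35°C) were handled as in the PA-SME set but without the 10× MIC pre-exposure. They were diluted 1:1,000, then given telavancin at final 0.2, 0.3 or 0.4× MIC, with a drug-free control. Viable counts were taken every 2 h until McFarland no. 1 turbidity. Effect duration comes from log10 CFU/ml-time plots; two separate experiments with new inocula.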

Streptococcus agalactiae = assay: Antimicrobial activity against Streptococcus agalactiae HMC 5 assessed as time required to induce post antibiotic sub-MIC effect at 0.3 times MIC […] by plate counting method
How it was run: (§2)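 Mueller-Hinton broth cultures of about 5 × 10^6 CFU/ml were pre-exposed to telavancin at 10× MIC for 1 h at 35°C, then diluted 1:1,000. Telavancin was re-added to final 0.2, 0.3 or 0.4× MIC, alongside a drug-free tube. Viable counts were taken before exposure, after dilution, then every 2 h until McFarland no. 1 turbidity. Duration comes from log10 CFU/ml-versus-time plots; two separate experiments with fresh inocula.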

Enterococcus faecium [2] = assay: Antimicrobial activity against Enterococcus faecium HMC 588 assessed as time required to induce sub-MIC effect at 0.4 times MIC exposed for 2 hrs by plate counting method; how it was run: as §1
Staphylococcus aureus [3] = assay: Antimicrobial activity against vancomycin-intermediate-, methicillin-resistant Staphylococcus aureus 1984 assessed as time required to induce post antibiotic sub-MIC effect at 0.4 times MIC […] by plate counting method
How it was run: (§3)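 PAE was first induced with 10× MIC for 1 h at 35°C (inoculum about 5 × 10^6 CFU/ml, Mueller-Hinton broth) and ended by 1:1,000 dilution. Cultures were then split and given 0.2, 0.3 or 0.4× MIC, with one tube left without drug. Viable counts were taken before exposure, after dilution, then every 2 h until McFarland no. 1 turbidity. Two separate experiments, each with a new inoculum.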

Streptococcus pyogenes [4] = assay: Antimicrobial activity against Streptococcus pyogenes HMC 414 assessed as time required to induce sub-MIC effect at 0.3 times MIC exposed for 2 hrs by plate counting method; how it was run: as §1
Staphylococcus aureus [5] = assay: Antimicrobial activity against heterogenous vancomycin-intermediate-, methicillin-resistant Staphylococcus aureus 873 assessed as time required to induce sub-MIC effect at 0.2 times MIC […] by plate counting method
How it was run: (§4)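 SME, viable plate count method: no prior drug exposure. About 5 × 10^6 CFU/ml in Mueller-Hinton broth at 35°C received 0.2, 0.3 or 0.4× MIC, alongside a drug-free tube. Counts were taken at the start, then every 2 h until McFarland no. 1 turbidity, as log10 CFU/ml against time. Two separate experiments, each with a new inoculum.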

Staphylococcus aureus [6] = assay: Antimicrobial activity against vancomycin-resistant-, methicillin-resistant Staphylococcus aureus 510 by microdilution method
Enterococcus faecalis [7] = assay: Antimicrobial activity against Enterococcus faecalis HMC 571 assessed as post-antibiotic effect at 10 times MIC pre-exposed to Telavancin for 1 hr by plate counting method
How it was run: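 Organisms were suspended in Mueller-Hinton broth from overnight blood agar colonies at about 5 × 10^6 CFU/ml. Cultures were exposed to telavancin at 10× MIC for 1 h at 35°C in a shaking water bath, then diluted 1:1,000 to remove the drug, with an untreated growth control. Viable counts were taken before exposure, at 0 h, then every 2 h until McFarland no. 1 turbidity. PAE = T − C, the time to a 1 log10 rise. Two experiments.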

Staphylococcus aureus [8] = assay: Antimicrobial activity against heterogenous vancomycin-intermediate-, methicillin-resistant Staphylococcus aureus 873 assessed as post-antibiotic effect at 10 times MIC pre-exposed to Telavancin for 1 hr by plate counting method
How it was run: (§5)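 Viable plate count method in Mueller-Hinton broth. Direct colony suspension inoculum of about 5 × 10^6 CFU/ml was exposed to 10× MIC for 1 h at 35°C in a shaking water bath, then diluted 1:1,000 to remove drug. Counts were taken before exposure, at 0 h, then every 2 h until McFarland no. 1 turbidity. PAE = T − C, the time to a 1 log10 rise versus an unexposed growth control.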

Staphylococcus aureus [9] = assay: Antimicrobial activity against vancomycin-intermediate-, methicillin-resistant Staphylococcus aureus 1984 assessed as time required to induce sub-MIC effect at 0.2 times MIC […] by plate counting method; how it was run: as §4
Enterococcus faecalis [10] = assay: Antimicrobial activity against Enterococcus faecalis ATCC 29212 assessed as time required to induce post antibiotic sub-MIC effect at 0.4 times MIC […] by plate counting method; how it was run: as §2
Staphylococcus aureus [11] = assay: Antimicrobial activity against vancomycin-susceptible-, methicillin-resistant Staphylococcus aureus 1130 assessed as time required to induce post antibiotic sub-MIC effect at 0.2 times MIC pre-exposed to Telavancin for […] by plate counting method
How it was run: (§6)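 After 1 h preexposure to 10× MIC at 35°C and 1:1,000 dilution, cultures were split, and drug was re-added to final 0.2, 0.3 or 0.4× MIC, with a drug-free tube. Viable counts were taken every 2 h until McFarland 1 turbidity. Duration was derived from log10 CFU/ml versus time curves. Two experiments were run, each with a new inoculum.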

Staphylococcus aureus [12] = assay: Antimicrobial activity against vancomycin-susceptible-, methicillin-resistant Staphylococcus aureus 1130 by microdilution method
Streptococcus pyogenes [13] = assay: Antimicrobial activity against Streptococcus pyogenes HMC 414 assessed as time required to induce sub-MIC effect at 0.2 times MIC exposed for 2 hrs by plate counting method; how it was run: as §1
Staphylococcus aureus [14] = assay: Antimicrobial activity against vancomycin-intermediate-, methicillin-resistant Staphylococcus aureus 1984 assessed as time required to induce sub-MIC effect at 0.3 times MIC exposed for 2 hrs by plate counting method; how it was run: as §4
Enterococcus faecalis [15] = assay: Antimicrobial activity against Enterococcus faecalis ATCC 29212 assessed as time required to induce post antibiotic sub-MIC effect at 0.3 times MIC […] by plate counting method; how it was run: as §2
Staphylococcus aureus [16] = assay: Antimicrobial activity against vancomycin-intermediate-, methicillin-resistant Staphylococcus aureus 770 by microdilution method
Staphylococcus aureus [17] = assay: Antimicrobial activity against vancomycin-intermediate-, methicillin-resistant Staphylococcus aureus 1287 assessed as time required to induce post antibiotic sub-MIC effect at 0.4 times MIC […] by plate counting method; how it was run: as §3
Streptococcus pyogenes [18] = assay: Antimicrobial activity against Streptococcus pyogenes HMC 414 assessed as time required to induce post antibiotic sub-MIC effect at 0.3 times MIC exposed for […] by plate counting method; how it was run: as §2
Staphylococcus aureus [19] = assay: Antimicrobial activity against vancomycin-susceptible-, methicillin-resistant Staphylococcus aureus 1130 assessed as time required to induce post antibiotic sub-MIC effect at 0.3 times MIC […] by plate counting method; how it was run: as §6
Staphylococcus aureus [20] = assay: Antimicrobial activity against vancomycin-susceptible-, methicillin-resistant Staphylococcus aureus ATCC 33591 assessed as time required to induce post antibiotic sub-MIC effect at 0.2 times MIC pre-exposed to Telavancin […] by plate counting method; how it was run: as §6
Staphylococcus aureus [21] = assay: Antimicrobial activity against vancomycin-intermediate-, methicillin-resistant Staphylococcus aureus 555 assessed as post-antibiotic effect at 10 times MIC pre-exposed to Telavancin for 1 hr by plate counting method; how it was run: as §5

Q: What does the source list for `CCCCCCCCCCNCCN[C@@]1(C)C[C@H](O[C@H]2[C@H](Oc3c4cc5cc3Oc3ccc(cc3Cl)[C@@H](O)[C@@H](NC(=O)[C@@H](CC(C)C)NC)C(=O)N[C@@H](CC(N)=O)C(=O)N[C@H]5C(=O)N[C@H]3C(=O)N[C@H](C(=O)N[C@H](C(=O)O)c5cc(O)c(CNCP(=O)(O)O)c(O)c5-c5cc3ccc5O)[C@H](O)c3ccc(c(Cl)c3)O4)O[C@H](CO)[C@@H](O)[C@@H]2O)O[C@@H](C)[C@H]1O` [TELAVANCIN]?
A: PAE (Enterococcus faecium [1]): 1.2 h; PAE (Streptococcus agalactiae): 4.7 h; PAE (Enterococcus faecium [2]): 8.8 h; PAE (Staphylococcus aureus [3]): > 10 h; PAE (Streptococcus pyogenes [4]): 0 h; PAE (Staphylococcus aureus [5]): 0 h; MIC (Staphylococcus aureus [6]): 0.5 µg/mL (≈ 0.285 µM); PAE (Enterococcus faecalis [7]): 1.5 h; PAE (Staphylococcus aureus [8]): 1.2 h; PAE (Staphylococcus aureus [9]): 1 h; PAE (Enterococcus faecalis [10]): > 10.7 h; PAE (Staphylococcus aureus [11]): 5.4 h; MIC (Staphylococcus aureus [12]): 0.12 µg/mL (≈ 0.0684 µM); PAE (Streptococcus pyogenes [13]): 0 h; PAE (Staphylococcus aureus [14]): 2.6 h; PAE (Enterococcus faecalis [15]): > 10.7 h; MIC (Staphylococcus aureus [16]): 0.25 µg/mL (≈ 0.142 µM); PAE (Staphylococcus aureus [17]): > 10 h; PAE (Streptococcus pyogenes [18]): > 10.7 h; PAE (Staphylococcus aureus [19]): 10 h; PAE (Staphylococcus aureus [20]): 7.7 h; PAE (Staphylococcus aureus [21]): 3.4 h
